# From PubChem BioAssay AID651787 (The Scripps Research Institute Molecular Screening Center, 2012)
# Hit rate of the full screen: of about 2,400 compounds, about 1,200 (50%) were called active. The set was probably picked from earlier hits. The list is a sample of the results. Unmarked numbers belong to inactive results.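 How the source made its calls: active means activation above the run cutoff, the mean activation over all tested wells plus 3 SD (cut at about 12% in these data); inactive means the rest.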
# Experiment: nonselective calcium mobilization agonists, CHO-Ga16 cells, counter-screen for hTAAR1 agonist project, cell-based, fluorescence, CHO-Ga16 parental line (AID 651787)
# Conditions: Fluo-8 calcium fluorescence, at 3 µM, stronger effect = higher value, normalized to maximal ATP response, DMSO zero
# In short: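 Test system: CHO-Gα16 parental cells without hTAAR1. Amount: 750 cells in each well. Incubation: 17-24 h seeding, dye 75 min 37 °C, 30 min RT. Measured by: Fluo-8 calcium-dye fluorescence. Evaluation: % activation from peak-to-basal fluorescence ratio, DMSO to ATP scale. Control set: DMSO (0%) and EC100 ATP (100%).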
row,SMILES,activation
1,COc1cccc(N(CC(=O)N2CCc3ccccc3C2)S(C)(=O)=O)c1,1.72%
2,Cc1cc(C)c2cc(C#N)c(N3CCNCC3)nc2c1,-0.65%
3,Nc1nonc1-n1nnc(C(=O)N/N=C/c2ccc(Cl)cc2)c1-c1ccc2c(c1)OCO2,92.4% (active)
4,Cc1onc(-c2ccccc2)c1C(=O)NNC(=S)NC(=O)c1ccc(F)cc1,105% (active)
5,S=C(Nc1ccc(Br)cc1)NC1CCN(Cc2ccccc2)CC1,22.9% (active)
6,O=C(CCCN=C1NS(=O)(=O)c2ccccc21)OCC(=O)c1ccc(F)c(F)c1,51.3% (active)
7,CCCCC(=O)NNC(=S)NC(=O)C(c1ccccc1)c1ccccc1,119% (active)
8,CCOc1ccc(Br)cc1CSC(=N)N,9.07%
9,CC(=O)Nc1ccccc1Sc1ccc2c3c(cccc13)C(=O)N(c1ccc(C)cc1)C2=O,0.61%
10,CCN(CC)c1ccc2oc(=O)c(C)nc2c1,43.7% (active)
11,CC(Oc1ccc2ccccc2c1)C(=O)NNC(=S)NC(=O)c1ccco1 (configuration not stated),75.1% (active)
12,Cc1ccc(S(=O)(=O)N(CC(=O)N2CCc3ccccc3C2)c2cccc(Cl)c2)cc1,-0.38%
13,O=C(NNC(=S)NC(=O)c1cn(-c2ccccc2)nc1-c1ccccc1)c1ccncc1,79.1% (active)
14,COc1ccc2cc(-c3[nH]ncc3CNCCn3nc(C)cc3C)ccc2c1,0.78%
15,COc1cc(OC)cc(C(=O)N[C@H](C(=O)OCC(=O)NC(C)c2ccccc2)C(C)C)c1 (some centres not stated),24.2% (active)
16,Cc1ccc(Cl)cc1N1CCN(C(=O)c2cccc3c(=O)c(C)c(-c4ccccc4)oc23)CC1,78.9% (active)
17,O=C(Nc1ccncc1)Nc1ccc(F)cc1,4.69%
18,NC(Cc1ccccc1)c1csc(Nc2cc(Oc3ccccc3)ncn2)n1 (configuration not stated),39% (active)
19,O=C(O)C1CC=CCC1C(=O)NCCc1ccccc1 (configuration not stated),0.16%
20,c1ccc(C2CNCc3c2ccc2ccccc32)cc1 (configuration not stated),25.6% (active)
21,CC(=O)Oc1ccc(Cn2c(C)c(C(=O)NCc3ccc(C#N)cc3)sc2=O)cc1,66.2% (active)
22,CCCCc1c(-c2ccc(Br)cc2)ncn1CCc1ccccc1OC,13.2% (active)
23,O=C(NCCc1ccccc1)Oc1ccc(Cl)cc1,1.7%
24,Nc1c(NCCc2ccccc2)c2ccccc2oc1=O,6.54%

row,SMILES,activation
1,COc1ccc(C(=O)NC(=S)NNC(=O)c2c(-c3ccccc3)noc2C)cc1,68.8% (active)
2,CCCCCCCCCCOC(=O)Cn1c(COc2ccc(C)cc2)[n+](C)c2ccccc21,76.5% (active)
3,Cc1ccc(NC(=O)CCN2CCc3ccccc3C2)cc1,10.8%
4,O=C(Cc1ccc(Cl)cc1)NC(=S)Nc1ccccc1O,103% (active)
5,COC(=O)c1[nH]c2cccc(C)c2c1NC(=O)CN1CCCc2ccccc21,11.5%
6,Nc1c(C(=O)c2cccs2)sc2nsc(SCCN3CCCCC3)c12,72.3% (active)
7,S=C(NCCCc1cnc[nH]1)NCCCN(Cc1ccc(Cl)c(Cl)c1)c1ccc(Br)cn1,26.5% (active)
8,COc1cccc(-c2cnc(OC(C)(C)C)nc2OC(C)(C)C)c1,14.5% (active)
9,CCCn1c(O)c(CN2CCCC(C)C2)c(C)c(C#N)c1=O (configuration not stated),4.14%
10,Cc1ccn2c(=O)c(C(=O)NCCC3=CCCCC3)c(O)nc2c1,4.2%
11,C#CCOc1ccc(/C=C2/C(=O)NN(c3ccccc3)C2=O)cc1OC,45.9% (active)
12,O=C(NCCc1ccccc1)/C(=C\c1ccc([N+](=O)[O-])cc1)NC(=O)c1ccccc1,2.11%
13,O=[N+]([O-])c1cc(S(=O)(=O)NCCc2ccccn2)ccc1Cl,2.99%
14,Cc1ccccc1-c1nc(CS(=O)(=O)CC(=O)N2CCc3ccccc3C2)c(C)o1,5.05%
15,C[C@H](NC(=O)c1ccccc1)C(=O)OCC(=O)c1c[nH]c2ccccc12,0%
16,O=Cc1c(NCCc2cccc(F)c2)c2ccccc2[nH]c1=O,2.77%
17,Oc1ccc2ccc3cccc[n+]3c2c1,126% (active)
18,Cc1c(CNCCc2ccccc2)c(C(=O)O)c(C)n1-c1ccccc1,1.76%
19,Nc1nnn(CC(=O)N/N=C/c2ccccc2)n1,-0.59%
20,CCCSc1nc2c(c(=O)n(C)c(=O)n2C)n1Cc1ccc(C)cc1,34.2% (active)
21,c1ccc2c(c1)OCC(CNc1ncnc3nc[nH]c13)O2 (configuration not stated),170% (active)
22,NC[C@H](Cc1ccccc1)NCCc1cc(C(F)(F)F)cc(C(F)(F)F)c1,21.6% (active)
23,OC(CNCCc1ccc(Cl)cc1Cl)COc1ccccc1 (configuration not stated),17.8% (active)
